Laboratory results taken from ChEMBL document CHEMBL1141177, “The novel L- and D-amino acid derivatives of hydroxyurea and hydantoins: synthesis, X-ray crystal structure study, and cytostatic and antiviral activity evaluations” (J Med Chem, 2005).
In brackets after ≈: the same amount, converted by molar mass.

What was measured:
WI-38 = assay: Inhibition of normal human fibroblast cell line (WI 38) growth; format: functional, cell-based
Summary of the method: (§1)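 Monolayers in DMEM with 10% FBS, 2 mM L-glutamine, penicillin/streptomycin, 37 °C, 5% CO2. Cells seeded on day 0, then compounds added in 5- and 10-fold dilutions (10^-8–10^-4 M) for 72 h. MTT read-out at 570 nm. Percent growth calculated relative to time-zero and untreated OD. Quadruplicates in three experiments; IC50 by linear interpolation, highest concentration reported as ">" when not reached.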

MCF7 = assay: Inhibition of breast carcinoma cell line (MCF-7) growth; format: functional, cell-based; settings: Homo sapiens; summary of the method: as §1
MIA PaCa-2 = assay: Inhibition of pancreatic carcinoma cell line (MiaPaCa-2) growth; format: functional, cell-based; settings: Homo sapiens; summary of the method: as §1
HEp-2 = assay: Inhibition of laryngeal carcinoma cell line (Hep-2) growth; format: functional, cell-based; settings: Homo sapiens; summary of the method: as §1
SW-620 = assay: Inhibition of colon carcinoma cell line (SW 620) growth; format: functional, cell-based; settings: Homo sapiens; summary of the method: as §1
L1210 = assay: Inhibition of murine leukemia cells (L1210) growth; format: functional, cell-based; settings: Mus musculus
HeLa = assay: Inhibition of cervical carcinoma cell line (HeLa) growth; format: functional, cell-based; settings: Homo sapiens; summary of the method: as §1
MOLT-4 = assay: Inhibition of human T-lymphocyte cell line (Molt4/C8) growth; format: functional, cell-based
HEL [1] = assay: Minimum cytotoxic concentration of compound that causes alteration of cell morphology in human embryonic lung cells; format: functional
Summary of the method: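 Human embryonic lung (HEL) cells were examined microscopically. MCC is the minimum concentration that causes a detectable alteration of cell morphology.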

HEL [2] = assay: Cytotoxic concentration to reduce the 50% cell growth of human embryonic lung cells; format: functional

For `O=C(NO)NC(Cc1ccccc1)C(=O)NC1CCCCC1` (stereo not given), the IC50 (WI-38) was greater than 100 µM, the IC50 (MCF7) was no less than 100 µM and the IC50 (MIA PaCa-2) was 30.6 µM. It also gave an IC50 (HEp-2) of 94.2 µM, an IC50 (SW-620) of 100 µM and an IC50 (L1210) of 18 µM. The IC50 (HeLa) was 58 µM and the IC50 (MOLT-4) was 19 µM.

`CC(C)C(NC(=O)NO)C(=O)NC1CCCC1` (stereo not given) was tested, and the IC50 (WI-38) was greater than 100 µM, the IC50 (MCF7) was greater than 100 µM and the IC50 (MIA PaCa-2) was greater than 100 µM. For the same compound, the IC50 (HEp-2) was 33.4 µM, the IC50 (SW-620) was greater than 100 µM and the IC50 (L1210) was greater than 200 µM. It also gave an IC50 (HeLa) greater than 100 µM and an IC50 (MOLT-4) greater than 200 µM.

With `CCC(C)C(NC(=O)n1nnc2ccccc21)C(=O)NC1CCCCC1` (stereo not given) the IC50 (MOLT-4) was 98 µM.

Work on `CCC(C)C(NC(=O)NO)C(=O)NC1CCCCC1` (stereo not given) yielded an IC50 (WI-38) greater than 100 µM, an IC50 (MCF7) greater than 100 µM and an IC50 (MIA PaCa-2) greater than 100 µM. The IC50 (HEp-2) was greater than 100 µM, the IC50 (SW-620) was greater than 100 µM and the IC50 (L1210) was 89 µM. For the same compound, the IC50 (HeLa) was greater than 100 µM and the IC50 (MOLT-4) was 150 µM.

`O=C(NO)NC(Cc1ccccc1)C(=O)NC(c1ccccc1)c1ccccc1` (stereo not given) gave an IC50 (WI-38) of 32.8 µM, an IC50 (MCF7) of 43.8 µM and an IC50 (MIA PaCa-2) of 41.1 µM. The IC50 (HEp-2) was 61.3 µM, the IC50 (SW-620) was 66.6 µM and the IC50 (L1210) was 18 µM. For the same compound, the IC50 (HeLa) was 39.8 µM and the IC50 (MOLT-4) was 21 µM.

`O=C(NO)NC(C(=O)NCc1ccccc1)c1ccccc1` (stereo not given) showed an IC50 (MOLT-4) of 17 µM.

`CC(C)C(NC(=O)NO)C(=O)NC1CCCCC1` (stereo not given) was tested, and the IC50 (WI-38) was 58.8 µM, the IC50 (MCF7) was greater than 100 µM and the IC50 (MIA PaCa-2) was greater than 100 µM. The IC50 (HEp-2) was greater than 100 µM, the IC50 (SW-620) was greater than 100 µM and the IC50 (L1210) was greater than 100 µM. For the same compound, the IC50 (HeLa) was greater than 100 µM and the IC50 (MOLT-4) was greater than 100 µM.

For `CCC(C)C(NC(=O)n1nnc2ccccc21)C(=O)NC1CCCC1` (stereo not given), the IC50 (MOLT-4) was 94 µM.

Work on `CCC(C)C(NC(=O)NO)C(=O)NC1CCCC1` (stereo not given) yielded an IC50 (MOLT-4) greater than 100 µM.

Compound `CCC(C)C1NC(=O)N(C2CCCCC2)C1=O` (stereo not given) has an IC50 (MOLT-4) greater than 200 µM.

Compound `O=C(NO)NC(C(=O)Nc1ccccc1)c1ccccc1` (stereo not given) has an IC50 (MOLT-4) greater than 200 µM.

`O=C(NO)NC(Cc1ccccc1)C(=O)NCc1ccccc1` (stereo not given) was tested, and the IC50 (WI-38) was greater than 100 µM, the IC50 (MIA PaCa-2) was greater than 100 µM and the IC50 (HEp-2) was greater than 100 µM. For the same compound, the IC50 (SW-620) was greater than 100 µM, the IC50 (L1210) was 17 µM and the IC50 (HeLa) was greater than 100 µM. The IC50 (MOLT-4) was 12 µM.

In the case of `CCC(C)C1NC(=O)N(C2CCCC2)C1=O` (stereo not given), the IC50 (MOLT-4) is reported as greater than 200 µM.

In the case of `O=C(NCc1ccccc1)C(Cc1ccccc1)NC(=O)n1nnc2ccccc21` (stereo not given), the IC50 (MOLT-4) is reported as 145 µM.

Compound `CCC(C)C(NC(=O)NO)C(=O)NC(c1ccccc1)c1ccccc1` (stereo not given) has an IC50 (MOLT-4) of 56 µM.

Work on `O=C(NO)NC(Cc1ccccc1)C(=O)N1CCCC1` (stereo not given) yielded an IC50 (WI-38) of no less than 100 µM, an IC50 (MCF7) greater than 100 µM and an IC50 (MIA PaCa-2) greater than 100 µM. For the same compound, the IC50 (HEp-2) was no less than 100 µM, the IC50 (SW-620) was greater than 100 µM and the IC50 (L1210) was greater than 200 µM. The IC50 (HeLa) was greater than 100 µM and the IC50 (MOLT-4) was 192 µM.

For `O=C(NO)NC(C(=O)N1CCCCC1)c1ccccc1` (stereo not given), the IC50 (WI-38) was 6.7 µM, the IC50 (MCF7) was greater than 100 µM and the IC50 (MIA PaCa-2) was greater than 100 µM. For the same compound, the IC50 (HEp-2) was greater than 100 µM, the IC50 (SW-620) was greater than 100 µM and the IC50 (L1210) was 80 µM. The IC50 (HeLa) was greater than 100 µM and the IC50 (MOLT-4) was 125 µM.

With `O=C(NO)NC(Cc1ccccc1)C(=O)NC1CCCC1` (stereo not given) the IC50 (WI-38) was greater than 100 µM, the IC50 (MCF7) was greater than 100 µM and the IC50 (MIA PaCa-2) was greater than 100 µM. It also gave an IC50 (HEp-2) greater than 100 µM, an IC50 (SW-620) greater than 100 µM and an IC50 (L1210) of 145 µM. For the same compound, the IC50 (HeLa) was greater than 100 µM and the IC50 (MOLT-4) was greater than 200 µM.

`CCC(C)C(NC(=O)n1nnc2ccccc21)C(=O)NC(c1ccccc1)c1ccccc1` (stereo not given) gave an IC50 (MOLT-4) of 79 µM.

In the case of `O=C(NO)NC(C(=O)NC(c1ccccc1)c1ccccc1)c1ccccc1` (stereo not given), the IC50 (WI-38) is reported as greater than 100 µM, the IC50 (MCF7) is reported as 83.8 µM and the IC50 (MIA PaCa-2) is reported as 31.8 µM. It also gave an IC50 (HEp-2) of 83.9 µM, an IC50 (SW-620) of 63.7 µM and an IC50 (L1210) of 18 µM. For the same compound, the IC50 (HeLa) was 42 µM and the IC50 (MOLT-4) was 39 µM.

Work on `CCC(C)C1NC(=O)N(Cc2ccccc2)C1=O` (stereo not given) yielded an IC50 (MOLT-4) greater than 200 µM.

Compound `CCC(C)C(NC(=O)NO)C(=O)NCc1ccccc1` (stereo not given) has an IC50 (MOLT-4) of 126 µM.

In the case of `Nc1nc2c(ncn2COCCO)c(=O)[nH]1` [ACYCLOVIR], the MCC (HEL [1]) is reported as greater than 400 µg/mL, the CC50 (HEL [2]) is reported as 200 µg/mL (≈ 888 µM) and the CC50 (HEL [2]; Homo sapiens, HEL, read-out: CC50) is reported as 200 µg/mL (≈ 888 µM).

Compound `CCC(C)C(NC(=O)n1nnc2ccccc21)C(=O)NCc1ccccc1` (stereo not given) has an IC50 (MOLT-4) of 96 µM.
